Tests used:
Histamine H3 receptor [1] = target: T1, Histamine H3 receptor (Homo sapiens, UniProt Q9Y5N1); assay: Antagonist activity at human recombinant histamine H3 receptor expressed in human SK-N-MC cells; format: functional, cell-based; details: read-out: pA2 (converted)
Histamine H3 receptor [2] = target: T1, Histamine H3 receptor; assay: Displacement of [125I]iodoproxyfan from human recombinant histamine H3 receptor expressed in human SK-N-MC cells; format: cell-based
Method in brief: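 Cells stably expressing human H3 were grown to confluence, washed in PBS, pelleted and stored at −80 °C. Pellets were homogenized in 50 mM Tris–HCl, 5 mM EDTA, pH 7.5, spun at 1000g for 5 min, then at 25,000g for 25 min.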

Histamine H3 receptor [3] = target: T2, Histamine H3 receptor (Rattus norvegicus, UniProt Q9QYN8); assay: Displacement of [125I]iodoproxyfan from rat recombinant histamine H3 receptor expressed in human SK-N-MC cells; format: cell-based
T2 sequence (Q9QYN8 whole entry): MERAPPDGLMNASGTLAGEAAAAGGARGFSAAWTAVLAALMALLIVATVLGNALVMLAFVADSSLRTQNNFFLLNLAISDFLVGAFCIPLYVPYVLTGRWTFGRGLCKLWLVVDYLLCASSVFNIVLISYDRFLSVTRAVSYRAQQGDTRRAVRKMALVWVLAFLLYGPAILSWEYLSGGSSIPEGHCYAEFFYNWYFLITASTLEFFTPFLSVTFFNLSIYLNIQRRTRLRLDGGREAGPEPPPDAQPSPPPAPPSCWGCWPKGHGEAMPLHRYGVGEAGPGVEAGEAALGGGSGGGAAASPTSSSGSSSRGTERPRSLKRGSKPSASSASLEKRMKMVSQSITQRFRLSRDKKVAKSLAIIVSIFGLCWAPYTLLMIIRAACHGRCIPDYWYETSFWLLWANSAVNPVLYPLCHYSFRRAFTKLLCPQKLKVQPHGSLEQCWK

Rattus norvegicus = assay: Ex vivo histamine H3 receptor occupancy in rat striatum at 0.3 mg/kg, po; format: functional
Method in brief: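 Rats were dosed orally, and striatal H3 receptor occupancy was measured ex vivo 60 min after dosing. Plasma and brain drug levels were taken at the same time. Values are mean ± SEM, n = 3.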

Histamine H3 receptor [4] = target: T2, Histamine H3 receptor; assay: Antagonist activity rat recombinant histamine H3 receptor expressed in human SK-N-MC cells; format: functional, cell-based; details: read-out: pA2 (converted)

T1 sequence (Q9Y5N1 whole entry): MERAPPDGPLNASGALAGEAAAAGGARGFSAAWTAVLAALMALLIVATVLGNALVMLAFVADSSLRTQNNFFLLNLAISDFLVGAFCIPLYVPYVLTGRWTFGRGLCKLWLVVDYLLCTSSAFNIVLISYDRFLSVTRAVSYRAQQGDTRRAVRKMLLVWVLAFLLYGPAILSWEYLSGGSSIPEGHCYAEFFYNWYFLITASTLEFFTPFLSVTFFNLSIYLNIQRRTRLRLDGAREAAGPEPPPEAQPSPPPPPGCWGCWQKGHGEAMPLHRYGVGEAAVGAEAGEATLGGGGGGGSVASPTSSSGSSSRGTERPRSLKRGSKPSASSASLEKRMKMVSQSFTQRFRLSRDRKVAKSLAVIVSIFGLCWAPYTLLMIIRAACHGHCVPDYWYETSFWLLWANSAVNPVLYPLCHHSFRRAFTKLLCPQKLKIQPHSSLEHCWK

Structure (SMILES)	Kb (Histamine H3 receptor [1]) [nM]	Ki (Histamine H3 receptor [2]) [nM]	Ki (Histamine H3 receptor [3]) [nM]	Kb (Histamine H3 receptor [4]) [nM]	Activity (Rattus norvegicus) [%]
CN1CCOC(COc2ccc(CN3CCOCC3)cc2)C1 (stereo not given)	–	2100	–	–	–
CCOc1ccccc1OCC1CN(C2CC2)CCO1 (stereo not given)	–	> 10000	–	–	–
CCOc1ccccc1OCC1CN(C(C)C)CCO1 (stereo not given)	–	9000	–	–	–
CC(C)N1CCOC(COc2ccccc2)C1 (stereo not given)	–	4800	–	–	–
c1ccc(OCC2CNCCO2)cc1 (stereo not given)	–	> 10000	–	–	–
c1cc(CN2CCOCC2)cc(OCC2CN(C3CC3)CCO2)c1 (stereo not given)	–	566	–	–	–
CCOc1ccccc1OCC1CN(C2CCCC2)CCO1 (stereo not given)	–	5300	–	–	–
CCOc1ccccc1OCC1CN(C2CCC2)CCO1 (stereo not given)	–	7100	–	–	–

Stronger by Ki (Histamine H3 receptor [2]), values ahead:

Kb (Histamine H3 receptor [1]) [nM]	Ki (Histamine H3 receptor [2]) [nM]	Ki (Histamine H3 receptor [3]) [nM]	Kb (Histamine H3 receptor [4]) [nM]	Structure (SMILES)	Activity (Rattus norvegicus) [%]
–	165	–	–	CCN1CCOC(COc2ccc(CN3CCOCC3)cc2)C1 (stereo not given)	–
–	106	–	–	c1cc(OCC2CN(C3CC3)CCO2)ccc1CN1CCOCC1 (stereo not given)	–
44.7	102	562	251	CC(C)N1CCOC(COc2cccc(CN3CCOCC3)c2)C1 (stereo not given)	–
–	49	92	–	CC(C)N1CCOC(COc2ccc(CN3CCOCC3)cc2)C1 (stereo not given)	–
14.1	37	277	79.4	c1cc(CN2CCOCC2)cc(OCC2CN(C3CCC3)CCO2)c1 (stereo not given)	–
7.94	31	121	43.7	c1cc(OC[C@H]2CN(C3CCCC3)CCO2)ccc1CN1CCOCC1	–
3.09	18	75	19.1	c1cc(OCC2CN(C3CCC3)CCO2)ccc1CN1CCOCC1 (stereo not given)	–
0.955	3.6	20	4.79	c1cc(OCC2CN(C3CCCC3)CCO2)ccc1CN1CCOCC1 (stereo not given)	–
0.148	2.5	10	1.55	c1cc(OCC2CN(C3CCCC3)CCO2)ccc1CN1CCCCC1 (stereo not given)	–
0.331	2.2	9.8	1.58	c1cc(OCC2CN(C3CCCC3)CCO2)ccc1CN1CCCC1 (stereo not given)	–
0.38	1.9	9.7	2.14	c1cc(OC[C@@H]2CN(C3CCCC3)CCO2)ccc1CN1CCOCC1	80

— ChEMBL document CHEMBL1143437, “2-Aryloxymethylmorpholine histamine H(3) antagonists” (Bioorg Med Chem Lett, 2008)
